Usually IC50 stands for the concentration that inhibits the measured activity by half. For orientation: inhibition means the change of the read-out against control, counted positive when it falls.

Results on 14 compounds are retold here after ChEMBL document CHEMBL4610016, “Synthesis, biological evaluation and anti-proliferative mechanism of fluorine-containing proguanil derivatives” (Bioorg Med Chem, 2020).

Calls of active or inactive are those of the source. The calls are words filed in the database; no cut-off is given here. A value given as a limit tells only on which side of the number the result lay.

The subject of experiment [1] is HCT-116. Nature of the experiment: Antiproliferative activity against human HCT116 cells assessed as reduction in cell viability incubated for 72 hrs by MTT assay. It is filed as functional, cell-based. As to conditions: HCT-116, 72 h. A general note: Tetrazolium assays rely on reduction of a dye to a coloured formazan, in cell work by metabolically active cells.

The test system of experiment [2] is A2780. Nature of the experiment: Antiproliferative activity against human A2780 cells assessed as reduction in cell viability incubated for 72 hrs by MTT assay. It is filed as functional, cell-based. As to conditions: A2780, 72 h. In a few lines:
(§1)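 Cells were seeded at 6.0×10³ per well and left 12 h, then treated in triplicate for 72 h. Ranges were 0–8 μM for UMUC3, T24, A2780 and HCT116, and 0–4 μM for A549. MTT (2 mg/mL) replaced the medium for 6 h at 37 °C, followed by DMSO solubilization and OD 490 nm. IC50 was taken as the mean of triplicate measurements. Cells were kept at 37 °C, 5% CO₂.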

Experiment [3] relates to T-24. Nature of the experiment: Antiproliferative activity against human T24 cells assessed as reduction in cell viability incubated for 72 hrs by MTT assay. It is filed as functional, cell-based. As to conditions: T-24, 72 h.
For experiment [4], the system named is UMUC3. Nature of the experiment: Antiproliferative activity against human UM-UC-3 cells assessed as reduction in cell viability incubated for 72 hrs by MTT assay. It is filed as functional, cell-based. As to conditions: UMUC3, 72 h. A digest of the protocol:
as §1

Experiment [5] deals with A549. Nature of the experiment: Antiproliferative activity against human A549 cells assessed as reduction in cell viability incubated for 72 hrs by MTT assay. It is filed as functional, cell-based. As to conditions: A549, 72 h. A digest of the protocol:
as §1

Experiment [6] has as its system UMUC3. Nature of the experiment: Inhibition of colony formation in human UM-UC-3 cells at 2 uM incubated for 6 to 8 days by crystal violet staining based assay. It is filed as functional, cell-based. A digest of the protocol: (§2)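 Colony formation: 8.0×10³ cells per well were seeded, and treatment began after 24 h, in triplicate, for 6–8 days. Ranges were 0–8 μM for UMUC3, T24 and HCT116, 0–4 μM for A2780, and 0–2 μM for A549. Cells were fixed in 10% formaldehyde and stained with 0.1% crystal violet. Colonies were counted, and absorbance was read at 490 nm. Data are the mean of 3 independent experiments.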

The test system of experiment [7] is HCT-116. Nature of the experiment: Inhibition of colony formation in human HCT116 cells at 2 uM incubated for 6 to 8 days by crystal violet staining based assay. It is filed as functional, cell-based. A digest of the protocol: as §2
Experiment [8] has as its system A549. The experiment is described as follows: Inhibition of colony formation in human A549 cells at 2 uM incubated for 6 to 8 days by crystal violet staining based assay relative to control. It is filed as functional. A digest of the protocol: as §2
For experiment [9], the system named is T-24. Nature of the experiment: Inhibition of colony formation in human T24 cells at 2 uM incubated for 6 to 8 days by crystal violet staining based assay. It is filed as functional, cell-based. In a few lines: as §2
Experiment [10] concerns HUVEC. Nature of the experiment: Cytotoxicity against human HUVEC cells assessed as reduction in cell viability incubated for 72 hrs by MTT assay. It is filed as cell-based. In a few lines: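 HUVEC were treated at 0–8 μM for 72 h, and viability was read from concentration-response curves. Values are the average of 3 independent experiments.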
In experiment [11] the test system is T-24. The experiment is described as follows: Inhibition of cell migration in human T24 cells at 3 uM incubated for 24 and 48 hrs by cellular scratch assay based microscopic analysis. It is filed as functional. A digest of the protocol:
(§3)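 Scratch wound assay. Cells were grown to confluence and scratched with a 10 μL tip, then washed twice with PBS. Compound was added in serum-free medium: 3 μM for UMUC3 and T24, 2 μM for A549. Gaps were photographed at 0, 24 and 48 h, and wound closure distance was measured. Three independent repeats were run.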

Experiment [12] concerns A2780. The experiment is described as follows: Inhibition of colony formation in human A2780 cells at 2 uM incubated for 6 to 8 days by crystal violet staining based assay. It is filed as functional, cell-based. In a few lines: as §2
The test system of experiment [13] is A549. Nature of the experiment: Inhibition of cell migration in human A549 cells at 2 uM incubated for 24 and 48 hrs by cellular scratch assay based microscopic analysis. It is filed as functional. A digest of the protocol:
as §3

Experiment [14] deals with UMUC3. The experiment is described as follows: Inhibition of cell migration in human UM-UC-3 cells at 3 uM incubated for 24 and 48 hrs by cellular scratch assay based microscopic analysis. It is filed as functional. A digest of the protocol:
as §3

The target of experiment [15] is T1, AMP-activated protein kinase, AMPK (Homo sapiens) (UniProt P54646+O43741+P54619+Q9UGJ0+Q9Y478+Q13131+Q9UGI9). The experiment is described as follows: Activation of AMPK in human T24 cells assessed as increase in AMPK phosphorylation at 2 uM measured upto 12 hrs by Western blot analysis. It is filed as cell-based. As to conditions: T-24. In a few lines: (§4)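 Western blot of bladder cancer cells treated at 2 μM over a 0–12 h time course; separately, a 0–2 μM series was run for 12 h. Lysates were resolved by 8% or 10% SDS-PAGE, transferred to PVDF, and blocked in 5% milk/TBST for 1 h. Primary antibodies were applied overnight at 4 °C and secondaries for 1 h. Phospho- and total AMPK, mTOR, p70S6K and 4EBP1 were probed. Band density was normalized to β-actin, and the mean of 3 independent experiments is reported.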

Experiment [16] addresses T1, AMP-activated protein kinase, AMPK (Homo sapiens). Nature of the experiment: Activation of AMPK in human T24 cells assessed as decrease in 4EBP1 phosphorylation at 2 uM measured upto 12 hrs by Western blot analysis. As to conditions: T-24. It is filed as cell-based. A digest of the protocol:
as §4

Experiment [17] has the same target. The experiment is described as follows: Activation of AMPK in human UM-UC-3 cells assessed as increase in AMPK phosphorylation at 2 uM measured upto 12 hrs by Western blot analysis. It is filed as cell-based. A digest of the protocol:
as §4

Experiment [18] has the same target. Nature of the experiment: Activation of AMPK in human UM-UC-3 cells assessed as decrease in 4EBP1 phosphorylation at 2 uM measured upto 12 hrs by Western blot analysis. It is filed as cell-based. In a few lines: as §4
Experiment [19] has the same target. The experiment is described as follows: Activation of AMPK in human UM-UC-3 cells assessed as decrease in mTOR phosphorylation at 2 uM measured upto 12 hrs by Western blot analysis. It is filed as cell-based. In a few lines:
as §4

For experiment [20] the target is unchanged. Nature of the experiment: Activation of AMPK in human T24 cells assessed as decrease in mTOR phosphorylation at 2 uM measured upto 12 hrs by Western blot analysis. It is filed as cell-based. As to conditions: T-24. In a few lines:
as §4
In general terms: Immunoblotting shows a protein as a band on a membrane.

The target is the same in experiment [21]. Nature of the experiment: Activation of AMPK in human UM-UC-3 cells assessed as decrease in p70S6K phosphorylation at 2 uM measured upto 12 hrs by Western blot analysis. It is filed as cell-based. In a few lines:
as §4

For experiment [22] the target is unchanged. The experiment is described as follows: Activation of AMPK in human T24 cells assessed as decrease in p70S6K phosphorylation at 2 uM measured upto 12 hrs by Western blot analysis. It is filed as cell-based. As to conditions: T-24. A digest of the protocol: as §4

As to `CCN(CC)C(=N)NC(=N)Nc1ccc(C(F)(F)F)cc1`, the IC50 is 4.3 µM in experiment [1]; 3.8 µM in [2]; 6.2 µM in experiment [3]; 4.9 µM in experiment [4]; 3.7 µM in experiment [5].
The matching figures for `CC(C)CNC(=N)NC(=N)Nc1ccc(F)c(F)c1`: 29.7 µM, 6.7 µM, 42.9 µM, 7.1 µM and 2.4 µM.
Regarding `N=C(NC(=N)NC1CCCC1)Nc1ccc(F)cc1F`, the IC50 in experiment [1] amounted to 29.5 µM; in experiment [2], 14.7 µM; in experiment [3], 37.8 µM; in experiment [4] it was 18.4 µM; in experiment [5], 4 µM.
`N=C(NC(=N)NC1CCCC1)Nc1ccc(C(F)(F)F)cc1`: the IC50 in [1] was 3.8 µM; in experiment [10], 7.3 µM; in [2], 2.5 µM; in [3] it was 3.7 µM; in experiment [4] it was 3.3 µM; in experiment [5], 1.8 µM. For the same compound, the inhibition result in experiment [6], in experiment [7], in [9], in experiment [11], in [12] and in [13] was “Active” throughout. Further, the inhibition entry in [14] was “Active”. The inhibition at 2 µM in experiment [8] stood at 100%.
Consider `CCCCCCCNC(=N)NC(=N)Nc1ccc(F)c(F)c1`, for which the IC50 is 1.8 µM in experiment [1]; 6.4 µM in experiment [10]; 1.5 µM in experiment [2]; 4.3 µM in experiment [3]; 2.1 µM in experiment [4]; 1.5 µM in experiment [5]. Further, the inhibition result in [6], in experiment [7], in experiment [9], in experiment [11], in experiment [12] and in experiment [13] was “Active” each time. In addition, the inhibition result in experiment [14] is “Active”. In experiment [8], this compound yielded an inhibition at 2 µM of 100%.
As for `CC(C)CNC(=N)NC(=N)Nc1ccc(C(F)(F)F)cc1`, the IC50 in experiment [1] was found to be 3.5 µM; in experiment [10] it was 8.5 µM; in experiment [2], 2.1 µM; in [3], 3.1 µM; in [4] it was 2 µM; in experiment [5] it was 1.3 µM. Further, the result in experiment [15], in [16], in experiment [17], in experiment [18], in experiment [19] and in experiment [20] was Active. Besides, the outcome in experiment [21] and in [22] was Active. In addition, the inhibition entry in [6], in experiment [7], in experiment [9], in [11], in [12] and in [13] was “Active” in each case. Also, the inhibition result in experiment [14] was “Active”. This compound registered an inhibition at 2 µM in experiment [8] of 100%.
With `CC(C)NC(=N)NC(=N)Nc1ccc(F)cc1`, the IC50 in experiment [1] is over 50 µM; in [2], 28 µM; in experiment [3] it was over 50 µM; in [4], over 50 µM; in [5], 7.5 µM.
As for `CC(C)NC(=N)NC(=N)Nc1ccc(Cl)cc1` [PROGUANIL], the IC50 in [1] came out at 8.4 µM; in experiment [2], 13 µM; in experiment [3], 18.4 µM; in experiment [4], 16.3 µM; in experiment [5], 3.8 µM. Further, the outcome in [15] and in [17] was inactive. Further, the inhibition result in experiment [6], in experiment [7], in [9] and in experiment [12] was “Active” in each case. Besides, the result in [16], in experiment [18], in [19], in experiment [20], in [21] and in [22] was Active. Moreover, the inhibition entry in experiment [11], in [13] and in experiment [14] was “inactive” throughout.
Turning to `N=C(NC(=N)NC1CCCC1)Nc1ccc(F)c(F)c1`, the IC50 in experiment [1] turned out to be 16.8 µM; in experiment [2], 9.3 µM; in experiment [3] it was 24.9 µM; in [4] it was 7.2 µM; in experiment [5], 3.5 µM.
Turning to `CC(C)NC(=N)NC(=N)Nc1ccc(C(F)(F)F)cc1`, the IC50 in [1] was 4.8 µM; in experiment [2], 3.2 µM; in experiment [3], 4.8 µM; in experiment [4], 5.2 µM; in experiment [5], 3.6 µM.
As to `CCN(C)C(=N)NC(=N)Nc1ccc(C(F)(F)F)cc1`, the half-inhibitory concentration (IC50) in experiment [1] worked out at 4 µM; in experiment [2], 5.1 µM; in experiment [3], 5.7 µM; in [4], 6.9 µM; in experiment [5], 4.1 µM.
The matching figures for `CC(C)NC(=N)NC(=N)Nc1ccc(F)c(F)c1`: over 50 µM, 26 µM, 45 µM, 25 µM and 5.2 µM.
The like results for `CCN(CC)C(=N)NC(=N)Nc1ccc(F)c(F)c1` were, in that order, 39.4 µM, 20.4 µM, 44.8 µM, 22.1 µM and 7.8 µM.
As to `CC(C)CNC(=N)NC(=N)Nc1ccc(F)cc1F`, the IC50 in experiment [1] is 21.1 µM; in experiment [2], 19.8 µM; in experiment [3], 40.8 µM; in experiment [4] it was 17.3 µM; in experiment [5], 3.6 µM.
